The source made the active and inactive calls. The rule behind the calls is not given here.
Legend:
[1] = test system: MDCK; assay: Cytotoxicity against MDCK cells after 72 hrs by MTT assay; type: cell-based; settings: Canis lupus familiaris
Summary of the method: (§1)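 Cells kept as adherent monolayers in DMEM with 10% FBS, 37°C, 5% CO2. Trypsin-harvested, seeded at 5 × 10^3 cells/well, then exposed to compound at 0.1 to 100 µM for 72 h. MTT (4 mg/ml) added for 4 h, formazan dissolved in DMSO, absorbance read at 570 nm. At least three experiments, each in triplicate; mean±SD.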

[2] = (§2) Cytotoxicity against human S1 cells after 72 hrs by MTT assay; type: functional, cell-based; settings: S1, 72 h; summary of the method: as §1
[3] = test system: HEK293; assay: Cytotoxicity against HEK293 cells expressing ABCB1 after 72 hrs by MTT assay; type: functional, cell-based; settings: Homo sapiens, HEK293, 72 h; summary of the method: as §1
[4] = test system: HCT-116; assay: Induction of morphological changes in human HCT116 cells up to 100 uM after 68 hrs by inverted microscopy; type: functional, cell-based
Summary of the method: (§3)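 Cells grown in DMEM/10% FBS and treated in triplicate for 68 h. Photographed with an inverted microscope at 20X alongside untreated wells. Images scored double-blind for cell size, shape, number and debris.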

[5] = test system: HEK293; assay: Resistance index, ratio of IC50 for HEK293 cells expressing ABCB1 to IC50 for HEK293 cells expressing pcDNA3.1; parameters: species or system Homo sapiens
Summary of the method: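 Fold resistance is the IC50 in P-glycoprotein-overexpressing HEK293/ABCB1 cells divided by the IC50 in empty-vector HEK293/pcDNA3.1 cells. IC50s from the 72 h MTT assay; paclitaxel was the positive-control ABCB1 substrate.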

[6] = test system: PC-3; assay: Induction of morphological changes in human PC3 cells up to 100 uM after 68 hrs by inverted microscopy; type: functional, cell-based; summary of the method: as §3
[7] = (§4) Cytotoxicity against human HCT116 cells after 72 hrs by MTT assay; type: functional, cell-based; settings: HCT-116, 72 h; summary of the method: as §1
[8] = test system: MCF7; assay: Cytotoxicity against human MCF7 cells after 72 hrs by MTT assay; type: functional, cell-based; settings: for IC50: MCF7, 72 h; summary of the method: as §1
[9] = test system: MDA-MB-231; assay: Cytotoxicity against human MDA-MB-231 cells after 72 hrs by MTT assay; type: functional, cell-based; settings: for IC50: MDA-MB-231, 72 h; summary of the method: as §1
[10] = (§5) Cytotoxicity against human PC3 cells after 72 hrs by MTT assay; type: functional, cell-based; settings: PC-3, 72 h; summary of the method: as §1
[11] = test system: DU-145; assay: Potency index, ratio of IC50 for hispolon to IC50 for compound for human DU145 cells after 72 hrs by MTT assay; type: functional
Summary of the method: (§6)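 Ratio of the hispolon IC50 to the analog IC50 in the same cancer line. Both IC50s come from the 72 h MTT assay (0.1–100 µM), with survival curves fitted by the Bliss method.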

[12] = test system: HCT-116; assay: Reduction in mitochondrial membrane potential in human HCT116 cells at 0.5 uM after 4 hrs by Mitotracker red staining based flow cytometry (reference value: 27.56%); type: functional; parameters: scale not given: the % may be the effect or the level left
Summary of the method: (§7)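 HCT-116 cells in 6-well plates, exposed in complete medium with or without compound (0.5 or 5 µM) for 4 h. Harvested and stained with MitoTracker Red for 30 min at 37°C, washed in PBS, then given Alexa Fluor 488 annexin V in annexin-binding buffer for 15 min. Flow cytometry with emission read at 530 and 585 nm; quadrant analysis against untreated control.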

[13] = test system: PC-3; assay: Potency index, ratio of IC50 for hispolon to IC50 for compound for human PC3 cells after 72 hrs by MTT assay; type: functional; summary of the method: as §6
[14] = test system: HCT-116; assay: Induction of apoptosis in human HCT116 cells at 0.5 uM after 4 hrs by Alexa fluor 488 annexin V staining based flow cytometry (reference value: 5.58%); type: functional; summary of the method: as §7
[15] = test system: HEK293; assay: Ratio of IC50 for HEK293 cells expressing pcDNA3.1 to IC50 for human S1 cells
Summary of the method: (§8)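 Selectivity ratio of the IC50 in empty-vector HEK293/pcDNA3.1 cells to the IC50 in each cancer line. IC50s from the 72 h MTT assay (0.1–100 µM, Bliss method, ≥3 experiments in triplicate).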

[16] = test system: DU-145; assay: Cytotoxicity against human DU145 cells after 72 hrs by MTT assay; type: functional, cell-based; summary of the method: as §1
[17] = test system: HCT-116; assay: Induction of apoptosis in human HCT116 cells at 5 uM after 4 hrs by Alexa fluor 488 annexin V staining based flow cytometry (reference value: 5.58%); type: functional; summary of the method: as §7
[18] = test system: S1; assay: as §2; type: functional, cell-based; summary of the method: as §1
[19] = test system: HEK293; assay: Ratio of IC50 for HEK293 cells expressing pcDNA3.1 to IC50 for human HCT116 cells; summary of the method: as §8
[20] = test system: HCT-116; assay: Induction of morphological changes in human HCT116 cells assessed as increase in cell size at 1 uM after 68 hrs by inverted microscopy; type: functional, cell-based; summary of the method: as §3
[21] = test system: HCT-116; assay: as §4; type: functional, cell-based; summary of the method: as §1
[22] = test system: HCT-116; assay: Reduction in mitochondrial membrane potential in human HCT116 cells after 4 hrs by Mitotracker red staining based flow cytometry (reference value: 27.56%); type: functional, cell-based; summary of the method: as §7
[23] = test system: HCT-116; assay: Reduction in mitochondrial membrane potential in human HCT116 cells at 5 uM after 4 hrs by Mitotracker red staining based flow cytometry (reference value: 27.56%); type: functional; parameters: scale not given: the % may be the effect or the level left; summary of the method: as §7
[24] = Potency index, ratio of IC50 for hispolon to IC50 for compound for human S1 cells after 72 hrs by MTT assay; type: functional; summary of the method: as §6
[25] = test system: PC-3; assay: as §5; type: functional, cell-based; summary of the method: as §1
[26] = test system: PC-3; assay: Induction of morphological changes in human PC3 cells assessed as increase in cell size at 1 uM after 68 hrs by inverted microscopy; type: functional, cell-based; summary of the method: as §3
[27] = test system: HEK293; assay: Ratio of IC50 for HEK293 cells expressing pcDNA3.1 to IC50 for human PC3 cells; summary of the method: as §8
[28] = test system: HCT-116; assay: Potency index, ratio of IC50 for hispolon to IC50 for compound for human HCT116 cells after 72 hrs by MTT assay; type: functional; summary of the method: as §6
[29] = test system: HEK293; assay: Cytotoxicity against HEK293 cells expressing pcDNA3.1 after 72 hrs by MTT assay; type: cell-based; settings: Homo sapiens, HEK293, 72 h; summary of the method: as §1
[30] = test system: HEK293; assay: Ratio of IC50 for HEK293 cells expressing pcDNA3.1 to IC50 for human DU145 cells; summary of the method: as §8

Question: Which IC50 [1] does the source give for `COc1cc(CCC(=O)CC(C)=O)ccc1O` here?
Answer: 72.5 µM

Question: And the IC50 [2]?
Answer: 98.2 µM

Question: And the IC50 [3]?
Answer: 92.5 µM

Question: And the Activity [4]?
Answer: inactive

Question: And the “Ratio IC50” value [5]?
Answer: 1

Question: What about the Activity [6] of the same molecule?
Answer: inactive

Question: And the IC50 [7]?
Answer: 80.8 µM

Question: What about the IC50 [8] of the same molecule?
Answer: > 100 µM

Question: What about the IC50 [9] of the same molecule?
Answer: > 100 µM

Question: What about the IC50 [10] of the same molecule?
Answer: > 100 µM

Question: Which results are given for `COc1cc(/C=C/C(=O)CC(C)=O)ccc1O`?
Answer: Ratio IC50 [11]: 5.5; Activity [12]: 84.88%; Ratio IC50 [13]: 2; IC50 [1]: 13.1 µM; Activity [14]: 2.64%; Ratio IC50 [15]: 9; Activity [16]: Dose-dependent effect; IC50 ([16]; DU-145, 72 h): 5.2 µM; Activity [17]: 11.69%; Activity [18]: Dose-dependent effect; IC50 [2]: 1.8 µM; Ratio IC50 [19]: 11; IC50 [3]: 18.9 µM; Ratio IC50 [5]: 1.2; Activity [20]: Active; IC50 [7]: 1.4 µM; Activity [21]: Dose-dependent effect; Activity [22]: Dose-dependent effect; Activity [23]: 72.74%; Activity [8]: Dose-dependent effect; IC50 [8]: 7.4 µM; Activity [9]: Dose-dependent effect; IC50 [9]: 9.7 µM; Ratio IC50 [24]: 4.7; Activity [25]: Dose-dependent effect; IC50 [10]: 6.3 µM; Activity [26]: Active; Ratio IC50 [27]: 2; Ratio IC50 [28]: 3.7; IC50 [29]: 15.8 µM; Ratio IC50 [30]: 3
